Test results published in ChEMBL document CHEMBL1157267, “Polyphenolic constituents of Actaea racemosa” (J Nat Prod, 2006).

Legend:
Assay type in all cases: functional
[1] = test system: Radical scavenging activity; experiment: Antioxidant activity assessed as DPPH free radical scavenging activity
Outline: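 DPPH free-radical scavenging assay run on purified isolates with 400 µM DPPH. IC50 (µM) reported as the concentration giving half-maximal radical scavenging.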

MCF7 [2] = experiment: Stimulation of cell proliferation in human MCF7 cells assessed as cell viability at 14 uM after 4 days relative to control
Outline: (§1)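 MCF-7 cells grown in DMEM with 10% FBS at 37 °C and 5% CO2. Before seeding they were passaged at least twice in phenol red-free DMEM with 2 mM L-glutamine and 5% charcoal-stripped serum, then washed twice with PBS. Cells were seeded at 2 × 10^4 per well, allowed 24 h to attach, then given fresh medium with compound. After 4 days attached viable cells were Coulter-counted relative to untreated cells.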

MCF7 [3] = experiment: Cytotoxicity against human MCF7 cells at 30 uM; conditions: read-out: GI; outline: as §1
MCF7 [4] = experiment: Stimulation of cell proliferation in human MCF7 cells assessed as cell viability at 10 uM after 4 days relative to control; outline: as §1
MCF7 [5] = experiment: Stimulation of cell proliferation in human MCF7 cells assessed as cell viability at 16.8 uM after 4 days relative to control; outline: as §1
MCF7 [6] = experiment: Stimulation of cell proliferation in human MCF7 cells assessed as cell viability at 3.7 nM after 4 days relative to control; outline: as §1

| IC50 [1] | Structure (SMILES) | further results |
| --- | --- | --- |
| 12 µM | COc1cc(/C=C/C(=O)O[C@H](C(=O)O)[C@](O)(Cc2ccc(O)c(O)c2)C(=O)O)ccc1O [CIMICIFUGIC ACID A] |  |
| 21 µM | COc1ccc(/C=C/C(=O)O[C@H](C(=O)O)[C@](O)(Cc2ccc(O)c(O)c2)C(=O)O)cc1O [CIMICIFUGIC ACID B] |  |
| 37 µM | COc1ccc(/C=C/C(=O)O[C@H](C(=O)O)[C@](O)(Cc2ccc(O)c(O)c2)C(=O)O)cc1OC [CIMICIFUGIC ACID G] | inhibition of growth at 30 µM (MCF7 [3]): 32%; fold change (FC) (MCF7 [4]): 1.14 |

The next lines start with the compound.

| Structure (SMILES) | IC50 [1] | further results |
| --- | --- | --- |
| O=C1OCC(O)(C(=O)c2ccc(O)c(O)c2)/C1=C\c1ccc(O)c(O)c1 (stereo unspecified) [ACTAEALACTONE] | 26 µM | fold change (FC) (MCF7 [2]): 1.24 |
| O=C1OC[C@H](Cc2cccc(O)c2)[C@H]1Cc1cccc(O)c1 [ENTEROLACTONE] |  | fold change (FC) (MCF7 [5]): 1.84 |
| C[C@]12CC[C@@H]3c4ccc(O)cc4CC[C@H]3[C@@H]1CC[C@@H]2O [ESTRADIOL] |  | fold change (FC) (MCF7 [6]): 3.6 |
| O=C(/C=C/c1ccc(O)c(O)c1)O[C@H](C(=O)O)[C@](O)(Cc1ccc(O)c(O)c1)C(=O)O [FUKINOLIC ACID] | 23 µM |  |
| O=C(O)c1cc(O)c(O)c(O)c1 [GALLIC ACID] | 29.9 µM |  |
